In ChEMBL document CHEMBL2417372, “Design, synthesis, and mechanism of action of 2-(3-hydroxy-5-methoxyphenyl)-6-pyrrolidinylquinolin-4-one as a potent anticancer lead” (Bioorg Med Chem Lett, 2013):

Key:
[1] = system: NCI-H522; test: Cytotoxicity against human NCI-H522 cells after 48 hrs by MTT assay; type: functional, cell-based; details: NCI-H522, 48 h
[2] = Cytotoxicity against human Hep3B cells after 48 hrs; type: functional, cell-based, Hep 3B2
Outline: (§1)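 MTT viability assay on log-phase cells at 37 °C, exposed to compound or DMSO vehicle for 48 h. MTT (1 mg/mL in PBS) was then added for 2 h, and absorbance was read at 570 nm with 630 nm correction. IC50 is the concentration giving 50% proliferation inhibition. Cells were cultured in 5% CO2: HL-60 in RPMI-1640 with 10% FBS; Hep3B in DMEM/F12 with 10% FBS; Detroit 551 in DMEM with 10% FBS.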

[3] = system: Detroit 551; test: Cytotoxicity against human Detroit 551 cells after 48 hrs; type: cell-based; details: Detroit 551, 48 h; outline: as §1
[4] = system: BT-549; test: Cytotoxicity against human BT549 cells after 48 hrs; type: functional; details: BT-549, 48 h
[5] = Cytotoxicity against human Hs578T cells after 48 hrs; type: functional; details: Hs-578T
[6] = system: DU-145; test: Cytotoxicity against human DU145 cells after 48 hrs; type: functional; details: DU-145, 48 h
[7] = system: PC-3; test: Cytotoxicity against human PC3 cells after 48 hrs; type: functional; details: PC-3, 48 h
[8] = system: SN12C; test: Cytotoxicity against human SN12C cells after 48 hrs; type: functional
[9] = system: UO-31; test: Cytotoxicity against human UO31 cells after 48 hrs; type: functional; details: UO-31, 48 h
[10] = system: RXF 393; test: Cytotoxicity against human RXF393 cells after 48 hrs; type: functional; details: RXF 393, 48 h
[11] = system: ACHN; test: Cytotoxicity against human ACHN cells after 48 hrs; type: functional
[12] = system: CAKI-1; test: Cytotoxicity against human CAKI-1 cells after 48 hrs; type: functional; details: CAKI-1, 48 h
[13] = system: OVCAR-8; test: Cytotoxicity against human OVCAR8 cells after 48 hrs; type: functional; details: OVCAR-8, 48 h
[14] = system: OVCAR-3; test: Cytotoxicity against human OVCAR3 cells after 48 hrs; type: functional; details: OVCAR-3, 48 h
[15] = system: SK-MEL-28; test: Cytotoxicity against human SK-MEL-28 cells after 48 hrs; type: functional; details: SK-MEL-28, 48 h
[16] = system: M14; test: Cytotoxicity against human M14 cells after 48 hrs; type: functional; details: M14, 48 h
[17] = system: LOX IMVI; test: Cytotoxicity against human LOXIMVI cells after 48 hrs; type: functional
[18] = system: U-251; test: Cytotoxicity against human U251 cells after 48 hrs; type: functional; details: U-251, 48 h
[19] = system: SNB-75; test: Cytotoxicity against human SNB75 cells after 48 hrs; type: functional; details: SNB-75, 48 h
[20] = system: SNB-19; test: Cytotoxicity against human SNB19 cells after 48 hrs; type: functional; details: SNB-19, 48 h
[21] = system: SF-295; test: Cytotoxicity against human SF295 cells after 48 hrs; type: functional; details: SF-295, 48 h
[22] = system: SW-620; test: Cytotoxicity against human SW620 cells after 48 hrs; type: functional; details: SW-620, 48 h
[23] = system: HT-29; test: Cytotoxicity against human HT-29 cells after 48 hrs; type: functional; details: HT-29, 48 h
[24] = system: HCT-15; test: Cytotoxicity against human HCT15 cells after 48 hrs; type: functional; details: HCT-15, 48 h
[25] = system: HCC 2998; test: Cytotoxicity against human HCC2998 cells after 48 hrs; type: functional; details: HCC 2998, 48 h
[26] = system: HCT-116; test: Cytotoxicity against human HCT116 cells after 48 hrs; type: functional; details: HCT-116, 48 h
[27] = system: COLO 205; test: Cytotoxicity against human COLO205 cells after 48 hrs; type: functional; details: COLO 205, 48 h
[28] = system: NCI-H522; test: Cytotoxicity against human NCI-H522 cells after 48 hrs; type: functional; details: NCI-H522, 48 h, read-out: pLC50 (the source's name) (converted)
[29] = system: NCI-H322M; test: Cytotoxicity against human NCI-H322M cells after 48 hrs; type: functional
[30] = system: NCI-H460; test: Cytotoxicity against human NCI-H460 cells after 48 hrs; type: functional, cell-based; details: NCI-H460, 48 h
[31] = system: HOP-92; test: Cytotoxicity against human HOP92 cells after 48 hrs; type: functional; details: HOP-92, 48 h
[32] = system: K562; test: Cytotoxicity against human K562 cells after 48 hrs; type: functional; details: K562, 48 h
[33] = system: MOLT-4; test: Cytotoxicity against human MOLT4 cells after 48 hrs; type: functional; details: MOLT-4, 48 h
[34] = read-out: pLC50 (the source's name) (converted)

COc1cc(O)cc(-c2cc(=O)c3cc(N4CCCC4)ccc3[nH]2)c1
IC50 [1]: 0.0423 µM
IC50 [2]: 0.5 µM
IC50 [3]: > 50 µM
GI50 [4]: 0.0372 µM
CC50 [4, 34]: > 100 µM
TGI ([4]; read-out: pTGI): > 100 µM
GI50 [5]: 0.038 µM
CC50 [5, 34]: > 100 µM
TGI ([5]; read-out: pTGI (converted)): 70.8 µM
GI50 [6]: 0.0309 µM
CC50 [6, 34]: > 100 µM
TGI ([6]; read-out: pTGI (converted)): 0.257 µM
GI50 [7]: 0.0977 µM
CC50 [7, 34]: > 100 µM
TGI ([7]; read-out: pTGI): > 100 µM
GI50 [8]: 0.0724 µM
CC50 [8, 34]: > 100 µM
TGI ([8]; read-out: pTGI): > 100 µM
GI50 [9]: 0.182 µM
CC50 [9, 34]: > 100 µM
TGI ([9]; read-out: pTGI): > 100 µM
GI50 [10]: 0.0407 µM
CC50 [10, 34]: > 100 µM
TGI ([10]; read-out: pTGI (converted)): 24 µM
GI50 [11]: 0.0776 µM
CC50 [11, 34]: > 100 µM
TGI ([11]; read-out: pTGI): > 100 µM
GI50 [12]: 0.0832 µM
CC50 [12, 34]: > 100 µM
TGI ([12]; read-out: pTGI): > 100 µM
GI50 [13]: 0.0389 µM
CC50 [13, 34]: > 100 µM
TGI ([13]; read-out: pTGI (converted)): 31.6 µM
GI50 ([14]; read-out: pGI50 (converted)): 0.0234 µM
CC50 [14, 34]: 6.46 µM
TGI ([14]; read-out: pTGI (converted)): 0.0891 µM
GI50 [15]: 0.0741 µM
CC50 [15, 34]: > 100 µM
TGI ([15]; read-out: pTGI): > 100 µM
GI50 [16]: 0.0302 µM
CC50 [16, 34]: > 100 µM
TGI ([16]; read-out: pTGI (converted)): 15.8 µM
GI50 [17]: 0.0324 µM
CC50 [17, 34]: > 100 µM
TGI ([17]; read-out: pTGI): > 100 µM
GI50 [18]: 0.0468 µM
CC50 [18, 34]: 87.1 µM
TGI ([18]; read-out: pTGI (converted)): 14.5 µM
GI50 [19]: 0.0347 µM
CC50 [19, 34]: 77.6 µM
TGI ([19]; read-out: pTGI (converted)): 13.2 µM
GI50 [20]: 0.0741 µM
CC50 [20, 34]: > 100 µM
TGI ([20]; read-out: pTGI): > 100 µM
GI50 [21]: 0.11 µM
TGI ([21]; read-out: pTGI (converted)): 11.2 µM
GI50 [22]: 0.0447 µM
CC50 [22, 34]: > 100 µM
TGI ([22]; read-out: pTGI): > 100 µM
GI50 [23]: 0.0759 µM
CC50 [23, 34]: > 100 µM
TGI ([23]; read-out: pTGI): > 100 µM
GI50 [24]: 0.0537 µM
CC50 [24, 34]: > 100 µM
TGI ([24]; read-out: pTGI): > 100 µM
GI50 [25]: 0.0457 µM
CC50 [25, 34]: > 100 µM
TGI ([25]; read-out: pTGI): > 100 µM
GI50 [26]: 0.0355 µM
CC50 [26, 34]: > 100 µM
TGI ([26]; read-out: pTGI): > 100 µM
GI50 [27]: 0.0537 µM
TGI ([27]; read-out: pTGI (converted)): 0.219 µM
CC50 [28]: 3.89 µM
GI50 [29]: 0.0724 µM
CC50 [29, 34]: > 100 µM
TGI ([29]; read-out: pTGI): > 100 µM
GI50 [30]: 0.324 µM
IC50 [30]: 2.12 µM
LC50 [30]: > 100 µM
TGI ([30]; read-out: pTGI): > 100 µM
GI50 [31]: 30.9 µM
CC50 [31, 34]: > 100 µM
TGI ([31]; read-out: pTGI): > 100 µM
GI50 [32]: 0.0234 µM
CC50 [32, 34]: > 100 µM
TGI ([32]; read-out: pTGI): > 100 µM
GI50 [33]: 0.0347 µM
CC50 [33, 34]: > 100 µM
TGI ([33]; read-out: pTGI): > 100 µM
